# Compounds with a hit are over-represented: about 3.2% of the library has one in this group of screens.
# AF4-AF9 inh – blocks AF4 peptide binding to human AF9; 350,000 compounds, 0.47% hits; inhibition, % at 10 µM; AlphaScreen, biotin-AF4 peptide binding to FLAG-AF9;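 active means every replicate reaching a set inhibition limit, whatever the replicate mean, cut at about 25% in these data; inconclusive means mean inhibition reaches that limit but some replicates miss it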;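 further: 0% = plate neutral control median and 100% = total signal loss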
# Target sequence (P42568 whole entry, looked up): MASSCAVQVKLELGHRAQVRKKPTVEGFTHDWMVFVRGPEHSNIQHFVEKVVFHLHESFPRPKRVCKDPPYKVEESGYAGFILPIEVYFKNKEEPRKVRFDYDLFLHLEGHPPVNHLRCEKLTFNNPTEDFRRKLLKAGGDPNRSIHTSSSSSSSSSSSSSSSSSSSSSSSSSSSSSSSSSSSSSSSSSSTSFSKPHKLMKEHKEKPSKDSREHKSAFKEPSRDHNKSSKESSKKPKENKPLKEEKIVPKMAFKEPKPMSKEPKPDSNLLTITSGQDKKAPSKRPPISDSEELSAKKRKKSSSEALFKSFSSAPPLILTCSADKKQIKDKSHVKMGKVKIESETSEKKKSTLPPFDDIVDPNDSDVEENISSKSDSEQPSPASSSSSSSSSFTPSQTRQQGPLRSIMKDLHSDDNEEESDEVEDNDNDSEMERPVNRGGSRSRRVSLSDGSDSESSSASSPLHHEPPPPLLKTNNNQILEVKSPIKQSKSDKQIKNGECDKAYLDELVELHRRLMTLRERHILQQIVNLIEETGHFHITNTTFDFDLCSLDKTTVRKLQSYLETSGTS
# DENV2 CPE rescue – protects cells from dengue virus 2 cytopathic effect; DENV2-infected cells, cytopathic effect rescue, plate reader; AID 651640; CPE inhibition, % at 9.99 µM; 350,000 compounds, 1.7% hits; in the data active means CPE inhibition above about 20%, passing the limit was not always enough; inconclusive means no clear call, values can overlap the other calls; tested in BHK-21 cells;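 further: 0% = median of neutral control wells and 100% = median of positive control wells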
# PfHsp90 set2 – reduces growth (ATP signal) of yeast expressing P. falciparum Hsp90; inhibition, % at 9.4 µM; 310,000 compounds, 0.32% hits; S. cerevisiae expressing PfHsp90, BacTiter-Glo ATP, 48 h; yeast lacking PDR1 and PDR3 efflux regulators;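 active means every replicate shows inhibition above about 80%, whatever the replicate mean, limit read from the data; inconclusive means mean inhibition reaches the set limit but some replicate falls short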;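 further: 0% = DMSO neutral controls and 100% = 20 µM radicicol positive controls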
# S100A4 inh HTS – blocks human S100A4 binding to myosin IIA peptide. P26447. S100A4/TAMRA-MyoIIA peptide fluorescence polarization. inhibition, % at 10.7 µM. 360,000 compounds, 0.14% hits. AID 652163;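 active means mean inhibition of at least 70% across replicates, with every replicate also reaching that level; inconclusive means mean inhibition reaches 70% but some replicates fall short; inactive means mean inhibition below 70%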
# Target sequence (P26447 whole entry, looked up): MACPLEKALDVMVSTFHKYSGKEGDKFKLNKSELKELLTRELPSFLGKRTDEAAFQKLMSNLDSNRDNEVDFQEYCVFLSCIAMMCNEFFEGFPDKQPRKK
#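 Material: S100A4 monomer (human). Medium: Calcium-containing HEPES buffer, pH 7.2. Probe or stimulus: labelled myosin peptide probe, 5 nM. Compound dosing: one concentration per compound. Timing: polarization read 5 min after assay mix addition, stable 5–60 min. Benchmarks: DMSO as neutral control, TFP as positive control.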
# rRNA inh HTS – inhibits bacterial ribosomal RNA function over humanized ribosomes; 350,000 compounds, 1.6% hits; E. coli WT GFP vs humanized-ribosome RFP mutants, fluorescence, 24 h; active compounds read low; DMSO median 0, no signal -100; GFP signal change (wild-type ribosome), % (test concentration not listed); AID 720706;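 active means significant combined selectivity score with lowered wild-type GFP, culture density cut under 30%, mutant RFP and density less affected; inactive means any of these conditions unmet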
# Cneo AK release – Cryptococcus neoformans lysis via adenylate kinase release; C. neoformans lysis, adenylate kinase release luminescence, 4 h; normalised: neutral wells 0, clomiphene wells 100; lysis activity, % at 15 µM; 360,000 compounds, 0.2% hits; AID 651654;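 active means mean lysis activity across replicates of at least 80%, whatever share of replicates individually reach that level; inactive means mean lysis activity below 80%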
#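 Signal: Adenylate kinase release luminescence | Assay system: Log-phase Cryptococcus neoformans yeast cells | Input: Cells at 5 × 10^6 per mL | Buffer or medium: Fresh YPD growth medium | Compound: Single dose | Schedule: Static 4 h at 37 °C with compound, 1 h detection | Controls: Clomiphene | Read-out: Luminescence rise reflecting yeast cell lysis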
# * = called active by the depositor; ? = inconclusive; . = no result shown; ! = repeats disagree.
SMILES,AF4-AF9 inh,DENV2 CPE rescue,PfHsp90 set2,S100A4 inh HTS,rRNA inh HTS,Cneo AK release
C[C@@H]1CCCCO[C@@H](CN(C)S(=O)(=O)c2ccccc2)[C@@H](C)CN([C@@H](C)CO)C(=O)c2cc(NC(=O)CCCN(C)C)ccc2O1,-4,-3,.,151*,-1,-3
O=C(OCn1ncc(Br)c(Br)c1=O)c1ccc(F)cc1,.,.,99*,.,.,-4
Clc1ccccc1C(c1ccccc1)(c1ccccc1)n1ccnc1,11,-1,90*,-12,.,-9
CCCN1CCC(NC(=O)CC2C(=O)NCCN2Cc2cccc(OC)c2)CC1 (configuration not stated),1,85*,2,-1,7,19
CCOC(=O)c1c(NC(=O)Cc2cccs2)sc(C(=O)NC2CCCC2)c1C,.,.,0,.,.,2
Cc1noc(C)c1NC(=O)N(C)C[C@@H]1OCCCC[C@H](C)Oc2ccc(NC(=O)NC(C)C)cc2C(=O)N([C@@H](C)CO)C[C@H]1C,-2,-8,.,8,3,1
COc1ccc(C2=NN(C(=O)CN3CCCCC3)C(c3ccc(C)cc3)C2)cc1 (configuration not stated),6,-4,-25,-2,-20,1
Cc1cc(C)c2[nH]c(C(=O)Nc3ccc4c(c3)OCO4)cc2c1,4,24*,-30,-5,-19,.
Cc1noc(C)c1NC(=O)N(C)C[C@@H]1Oc2ccc(NS(=O)(=O)c3cccs3)cc2C(=O)N([C@H](C)CO)C[C@@H]1C,-12,2,.,6,-1,-3
C[C@H](CO)N1C[C@H](C)[C@@H](CN(C)S(=O)(=O)c2ccc(F)cc2)Oc2c(NS(=O)(=O)c3cn(C)cn3)cccc2C1=O,.,.,.,.,1,.
CN(C)CCCN(C(=O)c1ccc(Cl)s1)c1nc2cc3c(cc2s1)OCO3,10,-6,28,-1,-12,-2
COc1ccc(NC(=O)Nc2ccc3c(c2)C(=O)N([C@@H](C)CO)C[C@@H](C)[C@H](CN(C)Cc2ccc(C(=O)O)cc2)O3)cc1,0,2,.,12,-3,5
Cc1ccc(S(=O)(=O)N(C)C[C@H]2Oc3c(NC(=O)Nc4ccc(F)cc4)cccc3C(=O)N([C@H](C)CO)C[C@@H]2C)cc1,2,-5,.,-2,-2,-2
COc1ccc(/C=N\NC(=O)c2ccccc2)cc1COc1ccc(F)cc1,0,2,-4,0,-10,-1
COc1cccc(C#Cc2cnc3c(c2)C(=O)N([C@H](C)CO)C[C@H](C)[C@H](CN(C)C(C)=O)O3)c1,-3,3,.,-7,4,0
COc1ccc(CN(C)C[C@H]2OCCCC[C@@H](C)Oc3ccc(NC(=O)CCC(F)(F)F)cc3C(=O)N([C@H](C)CO)C[C@@H]2C)cc1,-2,8,.,7,3,-1
COCC1COS(=O)(=O)NC1(C)C (configuration not stated),-2,20*,3,-3,4,2
Cc1ccc(C)c(NS(=O)(=O)c2cc(C(=O)NCc3ccncc3)ccc2C)c1,1,98*,-5,-2,8,-4
CCn1c(=O)n(CC)c2cc(N3CCCC3)c(NC(=O)c3ccccc3)cc21,-5,?,4,-8,-9,-1
S=C(Nc1cc(Cl)cc(Cl)c1)N1CCN(c2ccccn2)CC1,-3,2,-8,-4,-1,-1
COc1ccc2c3c([nH]c2c1)[C@H](CO)N(Cc1ccccc1)CC31CCN(CC2CC2)CC1,26*,13,.,8,2,.
CO[C@@H]1CN(C)C(=O)c2ccc(NC(=O)c3ccc(F)cc3)cc2OC[C@@H](C)N(C)C[C@@H]1C,0,17,.,-36,2,-8
C[C@@H]1CCCCO[C@@H](CN(C)C(=O)Nc2ccccc2)[C@H](C)CN([C@H](C)CO)C(=O)c2cc(NS(=O)(=O)c3cccs3)ccc2O1,4,-7,.,-5,-4,1
CCOc1ccc2[nH]c3ncccc3c(=O)c2c1,-1,30*,17,-6,2,.
S=C(Nc1ccc(N2CCOCC2)cc1)Nc1ccc2snnc2c1,6,2,18,1,-20*,.
SMILES,AF4-AF9 inh,DENV2 CPE rescue,PfHsp90 set2,S100A4 inh HTS,rRNA inh HTS,Cneo AK release
O=C(Cc1ccc([N+](=O)[O-])cc1)Nc1cc(C(F)(F)F)cc(C(F)(F)F)c1,2,14,5,-6,-29*,7
COCCCNCCCCOc1cccc(Br)c1,-17,3,11,-1,15,2
O=C(C[C@H]1CC[C@H]2[C@@H](COC[C@H](O)CN2C(=O)c2cccnc2)O1)NCc1ccc(-c2ccccc2)cc1,-3,22*,.,-34,1,1
S=P(N1CC1)(N1CC1)N1CC1,-2,42*,2,11,15,1
COc1ccc(C)cc1Nc1n[n+](-c2ccccc2)c(-c2c(OC)ccc3ccccc23)s1,40*,.,-7,-1,-35,27
O=C(OCC(=O)C12CC3CC(CC(C3)C1)C2)c1ccc(O)cc1O,-23,0,101*,-1,-57,-6
CCc1ccc(C(=O)NNC(=O)c2c(CC)noc2C)cc1,-1,37*,.,0,14,1
Cc1noc(C)c1NC(=O)Nc1ccc2c(c1)C(=O)N([C@@H](C)CO)C[C@@H](C)[C@H](CN(C)C(=O)Nc1c(C)noc1C)OCCCC[C@@H](C)O2,-3,30*,.,1,3,-2
COC(=O)C1=C(C)N(C)C(=S)N(C)C1c1cccc(Br)c1 (configuration not stated),1,.,28,4,-34*,5
C[C@H](CO)N1C[C@H](C)[C@@H](CN(C)S(=O)(=O)c2ccc(Cl)cc2)Oc2ccc(NC(=O)Nc3cccc4ccccc34)cc2CC1=O,-3,42*,.,2,5,-8
COc1ccc2c3c([nH]c2c1)[C@@H](CO)NCC31CCN(Cc2ccc(F)cc2)CC1,.,24*,.,.,-1,.
COC(=O)[C@H]1[C@H](CO)[C@H]2Cn3c(ccc(C4=CCCC4)c3=O)[C@H]2N1C(=O)C1CCC1,5,0,.,4,1,3

# High-throughput results: PubChem BioAssay, Broad Institute
